Results reported in ChEMBL document CHEMBL1150381, “Effects of amide constituents from pepper on adipogenesis in 3T3-L1 cells” (Bioorg Med Chem Lett, 2008).
Active and inactive are the calls of the source. No cut-off for these calls is given here.

Experiments:
[1] = tested on: 3T3-L1; assay: Antidiabetic activity in mouse 3T3L1 cells assessed as enhancement of triglyceride accumulation at 1 uM; assay type: functional
Summary of the method: (§1)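 3T3-L1 cells (5.0 × 10^4/well) in DMEM + 10% FCS; after 24 h differentiated 72 h in high-glucose DMEM/10% FCS with 1 µM dexamethasone, 0.5 mM IBMX, 5 µg/mL insulin, then maintenance medium (10% FCS, 5 µg/mL insulin) 4 days. Compound in DMSO (final 0.1%) in both media. Day 8: cells sonicated in water, triglyceride measured by enzymatic kit; means ± SEM, n = 4.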

[2] = tested on: 3T3-L1; assay: Antidiabetic activity in mouse 3T3L1 cells assessed as enhancement of triglyceride accumulation at 3 uM; assay type: functional; summary of the method: as §1
[3] = tested on: 3T3-L1; assay: Antidiabetic activity in mouse 3T3L1 cells assessed as enhancement of triglyceride accumulation at 10 uM; assay type: functional; summary of the method: as §1
[4] = tested on: 3T3-L1; assay: Antidiabetic activity in mouse 3T3L1 cells assessed as enhancement of triglyceride accumulation at 30 uM; assay type: functional; summary of the method: as §1
[5] = tested on: 3T3-L1; assay: Cytotoxicity against mouse 3T3L1 cells at 30 uM; assay type: cell-based; conditions: 3t3-l1, 30 µM
Summary of the method: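 Cells differentiated and treated through day 8 as in triglyceride assay; cytotoxicity at 30 µM judged by cell detachment from culture plate surface.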

[6] = tested on: 3T3-L1; assay: Increase in 2-deoxyglucose uptake in mouse 3T3L1 cells at 3 uM by liquid scintillation counter; assay type: functional, cell-based
Summary of the method: (§2)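 Cells differentiated as for triglyceride assay with compound in DMSO (final 0.1%) in differentiation and maintenance media. Day 8: serum-free 4 h, KRP buffer wash, 20 min with 100 nM insulin, then 0.1 mM 2-deoxyglucose plus [3H]2-deoxyglucose (1 µCi/mL) 10 min at 37 °C. Lysed in 1 M NaOH, neutralized, scintillation counted; cytochalasin B (20 µM) nonspecific uptake subtracted.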

[7] = tested on: 3T3-L1; assay: Increase in 2-deoxyglucose uptake in mouse 3T3L1 cells by liquid scintillation counter; assay type: functional, cell-based; summary of the method: as §2
[8] = tested on: 3T3-L1; assay: Induction of adiponectin release to medium in mouse 3T3L1 cells at 10 uM by ELISA; assay type: functional, cell-based
Summary of the method: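 3T3-L1 cells (5.0 × 10^4/well) differentiated, then maintenance medium 4 days; compound in DMSO (final 0.1%) present in media; on day 8 adiponectin in culture medium quantified by ELISA.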

[9] = tested on: 3T3-L1; assay: Increase in adiponectin mRNA expression in mouse 3T3L1 cells at 10 uM after 4 days by RT-PCR; assay type: functional, cell-based
Summary of the method: (§3)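 3T3-L1 cells (1.0 × 10^6/well) in DMEM + 10% FCS, differentiated with compound; control 0.1% DMSO; mRNA levels of adiponectin, PPARγ2, GLUT4, IRS-1 assessed; means ± SEM, n = 3.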

[10] = tested on: 3T3-L1; assay: Increase in GLUT4 mRNA expression in mouse 3T3L1 cells after 4 days by RT-PCR; assay type: functional, cell-based; summary of the method: as §3
[11] = tested on: 3T3-L1; assay: Increase in PPARgamma2 mRNA expression in mouse 3T3L1 cells after 4 days by RT-PCR; assay type: functional, cell-based; summary of the method: as §3
[12] = tested on: 3T3-L1; assay: Increase in IRS1 mRNA expression in mouse 3T3L1 cells at 30 uM after 4 days by RT-PCR; assay type: functional, cell-based; summary of the method: as §3

Row | SMILES | Activity [1] [%] | Activity [2] [%] | Activity [3] [%] | Activity [4] [%] | Activity [5] [%] | Activity [6] | Activity [7] | Activity [8] | Activity [9] | Activity [10] | Activity [11] | Activity [12]
1 | CCCCC/C=C\CCCCCCCC/C=C/C=C/C(=O)NCC(C)C | -3 | -7.2 | 7.2 | 20.2 | – | – | – | – | – | – | – | –
2 | CC(C)CNC(=O)/C=C/CCCC/C=C/c1ccc2c(c1)OCO2 [RETROFRACTAMIDE C] | 9.7 | 15 | 22.2 | 15.4 | – | – | – | – | – | – | – | –
3 | O=C(/C=C/CCCCCC/C=C/c1ccc2c(c1)OCO2)N1CCCCC1 [PIPERCHABAMIDE B] | -14.1 | -2.2 | -3.5 | – | -30.3 | – | – | – | – | – | – | –
4 | CC(C)CNC(=O)/C=C/C=C/CCCC/C=C/c1ccc2c(c1)OCO2 [RETROFRACTAMIDE B] | 18.8 | 29.9 | 28.4 | 27.6 | – | – | – | – | – | – | – | –
5 | Cc1c(C)c2c(c(C)c1O)CCC(C)(COc1ccc(CC3SC(=O)NC3=O)cc1)O2 (centres undefined) [TROGLITAZONE] | 33.8 | 40.5 | 39.6 | – | – | Active | – | – | – | – | – | –
6 | CCOC(=O)/C=C/C=C/CC/C=C/c1ccc2c(c1)OCO2 | 2.9 | 2.9 | 1.2 | 8.7 | – | – | – | – | – | – | – | –
7 | O=C(/C=C/CCCC/C=C/c1ccc2c(c1)OCO2)N1CCCCC1 [PIPERNONALINE] | 1 | 5.4 | 10.5 | – | -61.2 | – | – | – | – | – | – | –
8 | O=C(/C=C/C=C/CCCC/C=C/c1ccc2c(c1)OCO2)N1CCCCC1 [PIPERUNDECALIDIENE] | -13 | -7.3 | 7.3 | – | -60.8 | – | – | – | – | – | – | –
9 | CCCCCCC/C=C/C=C/C(=O)NCC(C)C | 10.1 | 16.3 | 11.1 | 15.3 | – | – | – | – | – | – | – | –
10 | CC(C)CNC(=O)/C=C/C=C/CCCCCCCC/C=C/c1ccc2c(c1)OCO2 [BRACHYSTAMIDE B] | 11.1 | 18.5 | 16.8 | 13.7 | – | – | – | – | – | – | – | –
11 | CC(C)CNC(=O)/C=C/C=C/c1ccc2c(c1)OCO2 [PIPERLONGUMININE] | 19.5 | 28.1 | 31.8 | 20.4 | – | – | – | – | – | – | – | –
12 | O=C(/C=C/CCc1ccc2c(c1)OCO2)N1CCCCC1 [PIPERANINE] | 20.4 | 19.1 | 13.1 | 8.3 | – | – | – | – | – | – | – | –
13 | CCCCCCCCCCCCC/C=C/C=C/C(=O)NCC(C)C | 14.1 | 3.3 | 19.6 | 20.6 | – | – | – | – | – | – | – | –
14 | COC(=O)/C=C/C=C/c1ccc2c(c1)OCO2 [METHYL PIPERATE] | 5.2 | 17.8 | 25.2 | 17.1 | – | – | – | – | – | – | – | –
15 | CC(C)CNC(=O)/C=C/CCCCCC/C=C/c1ccc2c(c1)OCO2 [PIPERCHABAMIDE D] | 1.7 | 8 | 8.5 | 4.7 | – | – | – | – | – | – | – | –
16 | CCCCC/C=C/C=C/C(=O)NCC(C)C [PELLITORIN] | 4.4 | 18.2 | 10 | 6.2 | – | – | – | – | – | – | – | –
17 | O=C(CCCCCC/C=C/c1ccc2c(c1)OCO2)N1CCCCC1 [PIPERROLEIN B] | -2.8 | 30.3 | 20.9 | 9.4 | – | – | – | – | – | – | – | –
18 | O=C(/C=C/C=C/CCCCCC/C=C/c1ccc2c(c1)OCO2)N1CCCCC1 [PIPERCHABAMIDE C] | 9.4 | 17.6 | -10.2 | -11 | – | – | – | – | – | – | – | –
19 | O=C(/C=C/C=C/c1ccc2c(c1)OCO2)N1CCCCC1 [PIPERINE] | -1.2 | -3.9 | -14.2 | -1.2 | – | – | – | – | – | – | – | –
20 | O=C(O)/C=C/C=C/CC/C=C/c1ccc2c(c1)OCO2 | -3.9 | 1.5 | 3.9 | -7.3 | – | – | – | – | – | – | – | –
21 | CC(C)CNC(=O)/C=C/C=C/CCCCCC/C=C/c1ccc2c(c1)OCO2 [GUINEENSINE] | 1.5 | 9.7 | 0.8 | 2 | – | – | – | – | – | – | – | –
22 | O=C(/C=C/C=C/CC/C=C/c1ccc2c(c1)OCO2)N1CCCCC1 [DEHYDROPIPERNOLINE] | 0.5 | 1.8 | 1.5 | – | -19.9 | – | – | – | – | – | – | –
23 | CC(C)CNC(=O)/C=C/C=C/CC/C=C/c1ccc2c(c1)OCO2 [RETROFRACTAMIDE A] | 25.1 | 27.3 | 27.8 | 33.3 | – | Active | Dose-dependent effect | Active | Active | Active | Active | Active
